# Test results as given in the array DNA melting data of Ke et al. (doi:10.1101/2024.01.08.574731).
# Columns and labels:
# [1] = melting temperature; fluorescence melt of hairpins on a sequencing array, two-state fit, raised by 9.35 °C to match UV melts; settings: sodium 0.088 M
# Summary of the method: (§1)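 Two-state fits, bootstrapped, provided melting temperature and folding enthalpy from Cy3 fluorescence normalised to pre-quench Cy3 and to control constructs. Library hairpins with annealed Cy3 and quencher oligos were imaged on a sequenced MiSeq flow cell in 50 mM Na-HEPES pH 8.0, 25 mM NaCl, at 2.5 °C intervals up to 60 °C. Four replicates were combined with inverse-variance weighting. A 9.35 °C upward shift was applied to fitted temperatures to match UV melts.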
# [2] = folding enthalpy; higher = less favourable; fluorescence melt of hairpins on a sequencing array, two-state fit; settings: sodium 0.088 M
# Summary of the method: as §1
Sequence,Tm [1] [°C],folding enthalpy [2] [kcal/mol]
GATCACGTACGTGATC ((((((....)))))),64,-47.7
GGTAGTGGAAACACTGTC (..((((....))))..),29.2,-20.9
GATCAAATAATTGATC ((((((....)))))),34.7,-27.9
GGACACGAAAGTGTTCC ((((((....))).))),56,-17.5
GCCGGCGAAAGCCAGGGC ((((((....)))..))),63.1,-18.7
GGAGGCGAAAGCCATTCC ((((((....)))..))),34.7,-7.5
GCTCTGCGAAAGCTGAGC ((((.((....)).)))),68.3,-41.2
GCGATGCGAAAGCAGGGC ((..(((....)))..)),61.4,-20.4
CGTATCCGGAAACGGACG (((..(((....)))))),32.5,-13.8
GGTTACGAAAGTAGGACC ((((((....)))..))),32,-11.5
GCACTGCGAAAGCGTTGC (((..((....))..))),45.3,-23.6
GGGTCCACGAAAGTGCCC (((..(((....)))))),40.8,-17.9
GCAGGTGGAAACGTCTGC ((((..(....)..)))),42.5,-25.7
GGCTGCACGAAAGTGGCC (((..(((....)))))),49,-20
GCGTAAGGAAACTTACGC (((((((....))))))),63.4,-44.5
GTAACCCGAAAGGGTAC (((.(((....)))))),50.1,-12.5
GATCGCCGATGCGATC ((((((....)))))),66.6,-32
GATCATTTCGATGATC ((((((....)))))),49.2,-41.6
GCGTCGAGACGC ((((....)))),61,-25.2
GCGATCAATCGC ((((....)))),51.1,-24.9
GTTCTACGAAAGTAAAC (((.(((....)))))),27.6,-10.8
GATCACTATCGTGATC ((((((....)))))),55.1,-41.2
GCACCGCGAAAGCTGTGC ((((.((....)).)))),66.2,-32.1
GGAGTTGGAAACGACTCC (((((.(....).))))),54.9,-23.2

Sequence,Tm [1] [°C],folding enthalpy [2] [kcal/mol]
GATCCTACTTAGGATC ((((((....)))))),53.2,-37.3
GGGCAACGAAAGTTACCC (((.(((....))).))),52.2,-38.9
GCTCCCGAAAGGGAGAGC ((((((....)))..))),65.8,-11.8
GAGAGCGAAAGCTTCCTC ((((((....)))..))),27.3,-10.7
GATCCCTAAGGGGATC ((((((....)))))),61.1,-35.2
GCGTAGCGAAAGCAAAGC ((.(.((....)).).)),54.5,-14.2
GCCTAGCGAAAGCTCGGC (((.(((....))).))),56.8,-39.4
GCAGAACGAAAGTTTGC (((.(((....)))))),44.7,-25.9
GACGAGGGAAACCTTGTC (((.(((....))).))),48.1,-31.4
GCCCTCGAAAGAGTCGGC ((((((....)))..))),40.9,-24.1
GCTAGTGCGAAAGCAAGC (((..(((....)))))),39,-12.3
GCGGACGCCGC ((((...)))),58.3,-19.1
GGAAGAGGAAACTCTCCC ((.((((....)))).)),32.9,-18.2
GGTGACGAAAGTCGTACC ((((((....)))..))),46.2,-15.6
GGCCTCGGAAACGAGACC ((.((((....)))).)),52.2,-31.3
GCACTGCGAAAGCGATGC (((..((....))..))),45,-19.7
CGTAACGGAAACGTACG (((.(((....)))))),44.3,-31
GTTGACGAAAGTCATAAC ((((((....)))..))),33.5,-12.9
GTCGCCGGAAACGGCAAC ((.((((....)))).)),47.1,-11.2
GATCGTGCGAACGATC ((((((....)))))),64.1,-32.9
GCGATTGGAAACAGTCGC ((((.((....)).)))),54.2,-42
GTACGTCGAAAGACTAC (((.(((....)))))),41,-21.9
GCGTACCAACGC ((((....)))),53.6,-21
CAATTGAAAAATTG (((((....))))),35.6,-13.6

Sequence,Tm [1] [°C],folding enthalpy [2] [kcal/mol]
GAGGACGAAAGTCACCTC ((((((....)))..))),36.2,-12.9
GGCTTCGAAAGAATCGCC ((((((....)))..))),35.8,-27.7
GTTTCCGAAAGGACAAAC ((((((....)))..))),26.1,-9.58
GTACCCGAAAGGGGCTAC ((((((....)))..))),41.4,-14.3
GTATACCGAAAGGTGTAC (((.(((....))).))),51.6,-27.6
GGATCCGAAAGGAGGTCC ((((((....)))..))),32.9,-14.9
GAGATAGGAAACTATCTC (((((((....))))))),53.1,-35
CCGTAGAAATACGG (((((....))))),47.3,-17.8
GATCATTGGCATGATC ((((((....)))))),45.5,-30.3
GCCGGCGAAAGCCCCGGC ((((((....)))..))),55.2,-18.3
CGTTCGGAAACGAGACG ((((((....))).))),39,-24.1
GATCCGGGTTCGGATC ((((((....)))))),58.5,-44.7
GATCATCGCCATGATC ((((((....)))))),46.3,-35.7
GAAACCCGAAAGGGCTTC (((.(((....))).))),46.4,-24.9
GCCCGTGCGAAAGCAGGC (((..(((....)))))),52,-12.4
GATCGACACGTCGATC ((((((....)))))),59.7,-33.7
GATCTTATACAAGATC ((((((....)))))),42.6,-33.8
GTCAACGGAAACGTTAAC ((.((((....)))).)),33.7,-17.6
GGTCTCCGAAAGGAAACC (((.(((....))).))),45.5,-29.2
GCATGGGGAAACCCACAC (..((((....))))..),29,-14.2
GATCCACGCCTGGATC ((((((....)))))),52.3,-36.9
GATCGGACTACCGATC ((((((....)))))),55.6,-36.6
GGGCGCGAAAGCGTGCCC ((((((....)))..))),64.2,-19.1
GGCATTGCGAAAGCAGCC (((..(((....)))))),50.7,-16.4

Sequence,Tm [1] [°C],folding enthalpy [2] [kcal/mol]
GTGAAACGAAAGTTCAC (((.(((....)))))),47.6,-18.3
GCGGTTCGAAAGAAACGC (((.(((....))).))),69.1,-33.7
TCCAGGAAACTGGA (((((....))))),46,-22.8
GGATTTGGAAACAGATCC ((((.((....)).)))),41.5,-30.7
GCGGATCACCGC ((((....)))),59,-25.8
GATCTAGAATAGATC ((((((...)))))),49.9,-37.4
GGGTGCGGAAACGCACTC (.(((((....))))).),59.4,-12
GTTAGACCGAAAGGTAAC (((..(((....)))))),30.2,-11.2
GATCCTTATTAGGATC ((((((....)))))),51.7,-37.8
GATCTACTTATAGATC ((((((....)))))),43,-29.4
GGTACCGAAAGGTTTACC ((((((....)))..))),37.1,-13.8
GTGATGGGAAACCGTTAC ((.(.((....)).).)),31,-18.6
GTTGGGGGAAACCCTGAC ((..(((....)))..)),35.6,-23.8
GTACCACGAAAGTGTTAC (((.(((....))).))),39.2,-24.1
GATCTAGATTAGATC ((((((...)))))),36.2,-26.3
GCATTCGAAAGAAAATGC ((((((....)))..))),34.6,-24.8
GATCAGCTGCCTGATC ((((((....)))))),50.5,-27.5
GATCCCTAATGGGATC ((((((....)))))),57.6,-38.3
GAATCTGGAAACGGATTC (((((.(....).))))),44.8,-35.1
GCCTAGCGAAAGCGGGGC (((..((....))..))),65.9,-22.3
GCGTTTCGAAAGAATCGC (((.(((....))).))),53.5,-46
